SUMO1-SIM PPI – modulators of human SUMO1-mediated protein-protein interactions; P63165; SUMO1 binding to a labelled peptide, TR-FRET, 1 h; inhibition, % at 20 µM; 0.33% of 360,000 active; AID 602429; in the data active = inhibition above about 37%
Scp-1 inhibitor – blocks human Scp-1 phosphatase activity. Q9GZU7. Recombinant Scp1, phosphopeptide, malachite green phosphate absorbance. inhibition, % at 20 µM. 0.88% of 340,000 active;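 active = inhibition above about 50% at 20 µM, limit read from the data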;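 note: plate controls were DMSO wells with enzyme for no effect and wells lacking enzyme for full effect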
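Assay system: SCP-1 catalytic fragment, aa 76-261 | Buffer or medium: Tris acetate buffer pH 5.5 with MgCl2 and Tween-20 | Compound: One concentration, 20 µM, with 1.0% DMSO | Also added: Phospho 17-mer peptide substrate | Signal: Absorbance at 630 nm | Incubation: 45 min enzyme reaction at room temperature | Measure: % inhibition of SCP-1 phosphate liberation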
STEP inh – blocks human striatal-enriched tyrosine phosphatase. recombinant STEP, OMFP fluorogenic substrate, fluorescence. inhibition, % at 20 µM. P54829. 0.25% of 360,000 active;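 active = inhibition at 20 µM, scaled per plate between control wells, above about 37%, limit read from the data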;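 note: 0% = DMSO with enzyme and substrate and 100% = substrate only without enzyme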
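Material: STEP (striatal-enriched tyrosine phosphatase) enzyme, cell-free | Medium: 50 mM Bis-Tris pH 6.0 with 2.5 mM DTT and 0.005% Tween 20 | Read-out: Percent inhibition scaled to no-enzyme and uninhibited-enzyme controls, plate-pattern corrected | Signal: Fluorescence read at 480 nm ex / 540 nm em | Times: 20 min reaction, room temperature, in the dark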
DNMT1 inh – blocks human DNA methyltransferase DNMT1; 0.83% of 360,000 active; inhibition (reported as % activation of signal), % at 10 µM; P26358; DNMT1 molecular beacon, Hinp1I cleavage, fluorescence; in the data active = inhibition above about 50%
HKDC1 inhibitor – inhibitors of human hexokinase HKDC1; AID 493160; 0.16% of 340,000 active; recombinant HKDC1, G6PDH/diaphorase resazurin coupled fluorescence; Q2TB90; inhibition, % at 20 µM;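 active = inhibition above about 35% when tested at 20 µM, limit read from the data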;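 note: plate controls were DMSO wells with enzyme for no effect and DMSO wells lacking enzyme for full effect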
Target sequence (Q2TB90 whole entry, looked up): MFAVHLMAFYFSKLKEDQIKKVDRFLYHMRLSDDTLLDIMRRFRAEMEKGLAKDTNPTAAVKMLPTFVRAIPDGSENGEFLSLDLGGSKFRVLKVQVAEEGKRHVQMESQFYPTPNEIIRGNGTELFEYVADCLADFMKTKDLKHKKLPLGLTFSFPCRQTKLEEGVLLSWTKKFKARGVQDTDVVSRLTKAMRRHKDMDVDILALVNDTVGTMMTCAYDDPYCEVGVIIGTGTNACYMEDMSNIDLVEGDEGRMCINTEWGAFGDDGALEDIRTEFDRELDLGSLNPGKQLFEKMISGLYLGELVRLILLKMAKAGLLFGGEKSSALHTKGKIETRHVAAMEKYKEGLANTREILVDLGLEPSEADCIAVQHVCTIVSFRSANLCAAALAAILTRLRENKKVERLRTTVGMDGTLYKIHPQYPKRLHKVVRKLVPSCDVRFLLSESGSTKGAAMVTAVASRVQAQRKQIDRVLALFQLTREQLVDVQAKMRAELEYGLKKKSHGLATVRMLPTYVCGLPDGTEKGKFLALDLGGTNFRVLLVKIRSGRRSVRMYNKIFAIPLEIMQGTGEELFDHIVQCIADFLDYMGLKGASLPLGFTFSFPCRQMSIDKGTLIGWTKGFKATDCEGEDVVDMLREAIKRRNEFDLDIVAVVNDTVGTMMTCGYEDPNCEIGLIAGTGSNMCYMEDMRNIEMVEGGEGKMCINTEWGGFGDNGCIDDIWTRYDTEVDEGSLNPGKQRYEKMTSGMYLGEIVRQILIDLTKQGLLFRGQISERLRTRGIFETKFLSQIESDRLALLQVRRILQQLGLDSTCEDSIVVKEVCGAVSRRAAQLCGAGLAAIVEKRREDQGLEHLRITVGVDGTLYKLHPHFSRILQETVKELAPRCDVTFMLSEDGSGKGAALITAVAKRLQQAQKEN
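Test system: recombinant HKDC1 (HK5) hexokinase enzyme, produced in-house; Amount: enzyme 5 µg/mL final; Buffer or medium: Tris pH 8.0 buffer with MgCl2, Tween-20, BSA, BME; Reagent: glucose and ATP substrates; Doses: 20 µM test compound, 1% DMSO; Incubation: 90 min reaction incubation at room temperature, dark; Detection: resorufin fluorescence at 613 nm.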
LMPTP block – blocks human LMPTP phosphatase; P24666; recombinant LMPTP-A, OMFP fluorogenic substrate, fluorescence intensity; inhibition, % at 20 µM; 0.22% of 360,000 active;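 active = compounds that cut the enzyme signal by at least half of the control window in the single-dose screen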;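 note: plate controls were DMSO wells with enzyme plus substrate for no effect and substrate without enzyme for full effect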
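Test system – LMPTP-A phosphatase enzyme · Quantity – 0.625 nM LMPTP-A final · Reagent – OMFP substrate, 400 µM final · Dosing – one test concentration per compound, 20 µM, with 3% DMSO overall · Timing – 50 min enzyme reaction at room temperature, protected from light · Detection – fluorescence intensity · Controls – substrate-only low control, DMSO enzyme-plus-substrate high control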
Active calls of the source: *; i = inactive; x = no result shown; + = active, no number; ! = repeats disagree. This is a sample that favours compounds with a hit; in the whole collection about 1.8% have one here.

SMILES	SUMO1-SIM PPI	Scp-1 inhibitor	STEP inh	DNMT1 inh	HKDC1 inhibitor	LMPTP block
Cc1ccc(NC(=O)C2Cc3ccccc3CN2C(=O)c2ccccc2)cc1Cl (stereo not drawn)	-2.0	-10.4	-3.4	-2.6	-1.5	2.1
CCOC(=O)CCSc1nc(C)c2cc(OC)ccc2n1	-0.3	-7.2	0.5	1.2	-5.8	-2.7
Cn1c(CC(=O)NNC(=O)c2ccc(F)cc2Cl)nc2ccccc21	43.5*	-7.6	2.3	-0.3	-4.0	-0.5
COc1ccc(C2=CC3=C(Br)C(=O)C(C)(OC(=O)c4ccc(Cl)nc4)C(=O)C3=CO2)cc1 (stereo not drawn)	x	18.7	x	x	27.8	x
CSc1ccc(C2=C/C(=C3/SC(=S)NC3=O)c3ccccc3O2)cc1	-17.6	-11.7	3.0	70.3*	-4.9	1.9
CCCCN(C(=O)CSCC(=O)Nc1ccc(C)cc1)c1c(N)n(CC(C)C)c(=O)[nH]c1=O	4.3	-8.1	-2.8	4.4	-1.1	0.9
CCOC(=O)c1c(C)nc2sc3c(=O)n(-c4ccc(C)cc4)cnc3c2c1-c1ccc(OC)cc1	40.4*	-4.9	-3.7	9.2	-8.9	-0.9
O=Nc1c(O)c2ccccc2c2ccccc12	-37.5	-8.1	2.6	57.6*	22.9	4.0
CCC(=O)Oc1ccc2c(c1)O/C(=C\c1ccco1)C2=O	-17.7	-6.6	2.1	34.2	6.6	1.9
Nc1ccc2nc3c(=O)n(CCc4ccccc4)c(=O)[nH]c3nc2c1	-36.0	-1.9	-75.1	51.0*	20.6	3.4
O=C(/C=C/c1ccncc1)c1ccc(NC(=O)c2ccccc2F)cc1	-3.4	3.8	13.6	6.4	11.7	57.0*
CCn1cnc2cc(NCc3ccc(OC)cc3)ccc21	-2.7	-9.7	3.3	-2.9	-2.6	-0.1
Cc1nc(NC(=O)CC(C)C)sc1-c1csc(Nc2ccc(Cl)cc2Cl)n1	3.8	1.9	-3.2	-28.3	-0.3	1.4
CN(C)CCCn1c2c(c(SCC(=O)Nc3ccc4c(c3)OCCO4)nc1=O)CCCC2	-3.7	x	-2.1	5.2	x	0.4
CC1(C)Cc2c(sc(NC(=O)C(C)(C)C)c2C#N)C(C)(C)N1	-1.7	2.6	1.3	-1.1	-0.4	-0.5
O=C(CCO)c1ccc(O)cc1	14.2	69.0*	2.0	15.5	7.0	4.6
O=C1C=CC(=O)C(CNc2ccc(C(=O)OCc3ccccc3)cc2)=C1	-2.6	29.4	1.6	-62.0	46.7*	4.0
Oc1ccc(CCNc2c3ccccc3nc3ccccc23)cc1O	-13.9	-9.6	2.3	78.6*	10.9	46.9*
Cc1cc(C)c(C#N)c(SCC(=O)Nc2nonc2N)n1	46.0*	-3.1	0.1	-0.5	-5.5	3.1
COc1ccc(OC)c(N=c2ssnc2Cl)c1	5.9	-1.3	0.4	-11.9	3.3	34.0
O=C(CCc1nnc2n(Cc3ccc(Cl)cc3)c(=O)c3ccccc3n12)N1CCN(c2ccccn2)CC1	-0.8	4.7	7.8	-3.9	-4.4	63.7*
CCOc1ccc(NC(=O)CCNC(=O)C2CCN(S(=O)(=O)c3ccccc3)CC2)cc1	2.5	-5.3	-5.3	1.8	-6.3	0.2
CCN(CC)c1ccc(/C=C(/C#N)c2nc3ccc(C)cc3[nH]2)c(OC(C)C)c1	-79.7	3.1	-47.8	53.4*	14.8	16.1
O=C(Nc1ccc(F)cc1F)c1noc2c1CCC2	4.2	78.6*	21.7	88.3*	-0.6	13.6
O=C(CNc1ccc2c(c1)OCO2)N/N=C\c1ccccc1Cl	50.8*	-4.4	-2.7	-11.6	3.9	2.6
SMILES	SUMO1-SIM PPI	Scp-1 inhibitor	STEP inh	DNMT1 inh	HKDC1 inhibitor	LMPTP block
CC(Nc1nc(N2CCNCC2)nc2ccccc12)c1ccccc1 (stereo not drawn)	-0.1	5.4	7.0	-12.1	-3.0	85.0*
O=C(CSc1nnc(-c2ccco2)c(-c2ccco2)n1)Nc1ccccc1	76.9*	58.5*	17.8	118.5*	17.3	52.8*
CCOC(=O)c1c(C)[nH]c(C(=O)OCc2ccccc2F)c1C	5.2	-14.8	-0.6	-0.4	-2.6	4.0
CN(C)CCNc1ccc2nnn3c4ccc(O)cc4c(=O)c1c23	-92.7	-13.3	-0.6	52.6*	15.2	-2.0
O=C1c2cccnc2C(=O)N1CO	-3.0	0.3	-0.7	3.0	-0.9	-0.2
COCCNc1nc(NCc2ccccc2OC)c2sccc2n1	0.2	x	0.0	-1.9	x	45.9
O=C(NCCN1CCC(n2c(=O)[nH]c3ccccc32)CC1)c1cccc2c1-c1ccccc1C2=O	55.4*	x	x	x	x	13.3
COc1ccc(C(=O)Oc2ccc(/C=N/NC(=O)c3ccccc3OC)cc2[N+](=O)[O-])cc1	-3.9	0.6	0.5	16.8	-6.6	0.5
COc1ccc(NC(=O)c2cc(C)nc3ccccc23)cc1S(=O)(=O)N1CCOCC1	-1.4	10.6	1.5	1.2	-3.7	-0.1
O=C(/C=C/c1ccc(NC(=O)c2ccccc2-c2ccccc2C(=O)O)cc1)c1ccccc1	16.1	-9.4	-2.3	3.9	22.2	2.0
COc1ccccc1NS(=O)(=O)c1cccc(N2CC(O)=C(c3ccccc3)C2=N)c1	1.6	-0.8	1.2	-1.2	-10.9	-0.9
CCCCCCC(=O)Nc1nc(C)c(-c2csc(Nc3cc(OC)ccc3OC)n2)s1	70.0*	7.9	-1.3	-32.0	5.9	1.7
O=[N+]([O-])c1ccccc1/C=C/C=N/Nc1ccc(S(=O)(=O)Nc2ccc(Cl)cc2)cc1[N+](=O)[O-]	-12.3	-1.7	0.4	-7.6	1.7	6.7
Cc1ccc2nc(N3C(=O)C(O)=C(C(=O)c4cc5ccccc5o4)C3c3cccs3)sc2c1 (stereo not drawn)	8.0	-23.5	12.2	77.6*	-11.8	35.5
COc1ccccc1NS(=O)(=O)c1cc(C(=O)NC2CC(C)(C)NC(C)(C)C2)ccc1Cl	-3.0	-0.1	1.8	12.3	0.5	14.5
Cc1cccc(/C=N\NC(=O)c2ccc(Cl)cc2)c1O	-0.3	95.1*	16.1	5.7	-13.8	40.9
Cc1cccc(C)c1NC(=O)CSc1nnc(-c2ccco2)c(-c2ccco2)n1	50.7*	77.0*	39.3*	115.7*	22.2	56.8*
CCN(CCn1cccn1)C(=O)c1cccc(OC2CCN(S(C)(=O)=O)CC2)c1	1.3	-10.7	-1.2	2.6	-1.8	-1.0
CCOc1ccc(S(=O)(=O)N2CCCC(C(=O)NCC3CCCO3)C2)cc1Cl (stereo not drawn)	0.4	1.8	-2.4	1.7	-1.3	-1.0
COc1ccc(CCC(=O)Nc2cc3c4c(c2)CCC(=O)N4CCC3)cc1	-1.7	-7.6	0.4	4.4	-4.7	1.0
CCOC(=O)C1=C(O)c2ccccc2C(=O)/C1=C\c1ccc(CC)cc1	-12.1	-8.4	3.1	-1.0	59.3*	4.5
CC(C(=O)OCC(=O)Nc1cccc(S(=O)(=O)N2CCOCC2)c1)N1C(=O)c2ccccc2C1=O (stereo not drawn)	-3.5	-5.9	-3.4	1.3	-1.5	-0.2
FC(F)(F)c1ccccc1NC(=S)N1CCCC1	4.4	11.0	-0.4	0.1	4.3	-1.6
